Test results published in ChEMBL document CHEMBL3352236, “Discovery and molecular modeling of novel 1-indolyl acetate--5-nitroimidazole targeting tubulin polymerization as antiproliferative agents” (Eur J Med Chem, 2014).

Assays:
U-251 = assay: Antiproliferative activity against human U251 cells after 24 to 48 hrs by CKK8 assay; assay type: functional, cell-based
Outline: (§1)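 CCK-8 assay. 1–5 × 10³ cells per well grown at 37 °C for 12 h, then exposed to rising compound concentrations in 10% FBS for 24 or 48 h. CCK-8 dye added and incubated 1–2 h at 37 °C, […]. Percent inhibition or IC50 taken relative to DMSO-treated control wells.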

HeLa = assay: Antiproliferative activity against human HeLa cells after 24 to 48 hrs by CKK8 assay; assay type: functional, cell-based; outline: as §1
A549 = assay: Antiproliferative activity against human A549 cells after 24 to 48 hrs by CKK8 assay; assay type: functional, cell-based; outline: as §1
Tubulin = Tubulin (Bos taurus, UniProt Q6B856+Q862L2+Q862F3); assay: Inhibition of bovine brain tubulin preincubated for 20 mins by turbidimetry
[1] = Cytotoxicity against human macrophages assessed as reduction in cell viability after 24 hrs by MTT assay; assay type: cell-based, Macrophage
Outline: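 Human macrophages at 5*10⁵ cells per well treated with a range of compound concentrations for 24 h at 37 °C, 5% CO₂. MTT (4 mg/mL) added and left 4 h, then centrifugation at 1200 rcf for 5 min and formazan dissolved in DMSO. Absorbance read at 570 nm. Triplicate wells, assay run three times, mean CC50 (50% viability loss) ± SD reported.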

Structure (SMILES) | IC50 (U-251) [µM] | IC50 (HeLa) [µM] | IC50 (A549) [µM] | IC50 (Tubulin) [µM] | CC50 at 24 h [1] [µM]
O=C(OCCn1c([N+](=O)[O-])cnc1/C=C/c1ccc(Cl)cc1)c1c[nH]c2ccccc12 | 3.23 | 3.77 | 4.51 | 98.8 | 104
O=C(OCCn1c([N+](=O)[O-])cnc1/C=C/c1ccccc1Cl)c1c[nH]c2ccccc12 | 2.98 | 3.1 | 4.24 | 71.2 | 132
O=C(OCCn1c([N+](=O)[O-])cnc1/C=C/c1cccc(Cl)c1)c1c[nH]c2ccccc12 | 4.08 | 4.21 | 5.02 | 103 | 156
O=C(OCCn1c([N+](=O)[O-])cnc1/C=C\c1ccccc1Br)c1c[nH]c2ccccc12 | 3.09 | 4.12 | 5.11 | 112.2 | 145
O=C(OCCn1c([N+](=O)[O-])cnc1/C=C\c1cccc(Br)c1)c1c[nH]c2ccccc12 | 3.87 | 4.81 | 6.03 | 162 | 164
O=C(OCCn1c([N+](=O)[O-])cnc1/C=C\c1ccc(Br)cc1)c1c[nH]c2ccccc12 | 3.89 | 4.8 | 5.55 | 123.3 | 98
Cc1cccc(/C=C\c2ncc([N+](=O)[O-])n2CCOC(=O)c2c[nH]c3ccccc23)c1 | 3.02 | 3.77 | 4.32 | 75.3 | 154
Cc1ccc(/C=C\c2ncc([N+](=O)[O-])n2CCOC(=O)c2c[nH]c3ccccc23)cc1 | 3.11 | 2.28 | 3.88 | 45.2 | 123
COc1ccccc1/C=C\c1ncc([N+](=O)[O-])n1CCOC(=O)c1c[nH]c2ccccc12 | 4.09 | 3.23 | 3.11 | 21.4 | 77
COc1ccc(/C=C\c2ncc([N+](=O)[O-])n2CCOC(=O)c2c[nH]c3ccccc23)cc1 | 3.07 | 3.88 | 3.97 | 50.3 | 106
O=C(OCCn1c([N+](=O)[O-])cnc1/C=C\c1cccc2ccccc12)c1c[nH]c2ccccc12 | 12.8 | 10.1 | 7.02 | 186.5 | 158
O=C(OCCn1c([N+](=O)[O-])cnc1/C=C\c1ccccc1)c1c[nH]c2ccccc12 | 16.9 | 13.6 | 8.43 | 204.1 | 105
COc1ccc(/C=C\c2cc(OC)c(OC)c(OC)c2)cc1O [COMBRETASTATIN A4] | 0.54 | 1.44 | 2.79 | – | –

More lines, main results first:

IC50 (U-251) [µM] | IC50 (HeLa) [µM] | IC50 (A549) [µM] | IC50 (Tubulin) [µM] | Structure (SMILES) | CC50 at 24 h [1] [µM]
1.11 | 1.24 | 2.12 | 6.3 | O=C(OCCn1c([N+](=O)[O-])cnc1/C=C\c1ccccc1[N+](=O)[O-])c1c[nH]c2ccccc12 | 109
2.81 | 2.01 | 2.86 | 19.5 | O=C(OCCn1c([N+](=O)[O-])cnc1/C=C\c1cccc([N+](=O)[O-])c1)c1c[nH]c2ccccc12 | 123
2.03 | 1.79 | 2.01 | 6.9 | O=C(OCCn1c([N+](=O)[O-])cnc1/C=C\c1ccc([N+](=O)[O-])cc1)c1c[nH]c2ccccc12 | 200
2.79 | 4.43 | 4.02 | 67.2 | Cc1ccccc1/C=C\c1ncc([N+](=O)[O-])n1CCOC(=O)c1c[nH]c2ccccc12 | 202
2.76 | 4.01 | 4.09 | 67.7 | COc1cccc(/C=C\c2ncc([N+](=O)[O-])n2CCOC(=O)c2c[nH]c3ccccc23)c1 | 89
0.87 | 1.05 | 2 | 2.4 | O=C(OCCn1c([N+](=O)[O-])cnc1/C=C\c1ccc(Cl)cc1Cl)c1c[nH]c2ccccc12 | 287
